Source: ChEMBL document CHEMBL5724801, “EUbOPEN Chemogenomics Library - Multiplex” (2024)
“And” between values parts separate entries of the source, which are not always exact repeats. Equal entries are not always repeated.

System: Fibroblast
Experiment: Multiplex assay against human fibroblast
Assay type: toxicity, cell-based
Outline: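 Cells stained live at seeding with Hoechst33342, BioTracker Green Microtubule Cytoskeleton Dye, MitoTracker Red and Annexin V Alexa Fluor 680 were imaged on a CQ1 microscope at 37°C and 5% CO2 after compound addition. Their classification by CellPathfinder machine-learning gating ran from Hoechst high-intensity objects versus normal cells, to healthy, pyknosed or fragmented nuclei among normal cells, to mitotic or apoptotic among pyknosed cells. Tubulin, mitochondrial-mass and membrane-permeability phenotypes are per cents of healthy-nucleus cells.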

[1] = 12 h, 1 µM, compound concentration 1 uM
[2] = 12 h, 10 µM, compound concentration 10 uM
[3] = 24 h, 1 µM, compound concentration 1 uM
[4] = 24 h, 10 µM, compound concentration 10 uM
[5] = 48 h, 1 µM, compound concentration 1 uM
[6] = 48 h, 10 µM, compound concentration 10 uM

Cl.Cl.N#Cc1ccc(O[C@@H]2c3ccccc3C[C@H]2N2CCC[C@@H](N)C2)c(Cl)c1
Population Apoptotic (%) [1]: 13.21% and 14.29% | Population Fragmented Nuclei (%) [1]: 8.33% and 10.47% | Population Healthy Nuclei (%) [1]: 57.69% and 74.87% | Population Hoechst High Intensity Objects (%) [1]: 0% | Population Membrane Permeable-Phenotype (%) [1]: 6.67% and 4.9% | Population Mitochondria Different-Phenotype (%) [1]: 20% and 19.58% | Population Mitotic Cells (%) [1]: 86.79% and 85.71% | Population Normal (%) [1]: 100% | Population Pyknosed Nuclei (%) [1]: 33.97% and 14.66% | Population Tubulin-Different-Phenotype (%) [1]: 35.56% and 58.04% | Total Cell Count [1]: 156 and 191 | Population Apoptotic (%) [2]: 14.81% and 27.63% | Population Fragmented Nuclei (%) [2]: 18.93% and 7.94% | Population Healthy Nuclei (%) [2]: 49.11% and 64.62% | Population Hoechst High Intensity Objects (%) [2]: 0% | Population Membrane Permeable-Phenotype (%) [2]: 3.61% and 6.15% | Population Mitochondria Different-Phenotype (%) [2]: 62.65% and 43.58% | Population Mitotic Cells (%) [2]: 85.19% and 72.37% | Population Normal (%) [2]: 100% | Population Pyknosed Nuclei (%) [2]: 31.95% and 27.44% | Population Tubulin-Different-Phenotype (%) [2]: 78.31% and 88.83% | Total Cell Count [2]: 169 and 277 | Population Fragmented Nuclei (%) [3]: 6.79% and 14.63% | Population Healthy Nuclei (%) [3]: 62.35% and 76.59% | Population Hoechst High Intensity Objects (%) [3]: 0% | Population Membrane Permeable-Phenotype (%) [3]: 4.95% and 3.18% | Population Mitochondria Different-Phenotype (%) [3]: 18.81% and 13.38% | Population Mitotic Cells (%) [3]: 98% and 77.78% | Population Normal (%) [3]: 100% | Population Tubulin-Different-Phenotype (%) [3]: 36.63% and 57.32% | Total Cell Count [3]: 162 and 205 | Population Apoptotic (%) [4]: 29.27% and 37.5% | Population Fragmented Nuclei (%) [4]: 11.58% and 4.05% | Population Healthy Nuclei (%) [4]: 66.84% and 78.5% | Population Hoechst High Intensity Objects (%) [4]: 0% | Population Membrane Permeable-Phenotype (%) [4]: 2.36% and 3.17% | Population Mitochondria Different-Phenotype (%) [4]: 70.08% and 55.16% | Population Mitotic Cells (%) [4]: 70.73% and 62.5% | Population Normal (%) [4]: 100% | Population Pyknosed Nuclei (%) [4]: 21.58% and 17.45% | Population Tubulin-Different-Phenotype (%) [4]: 85.83% and 88.1% | Total Cell Count [4]: 190 and 321 | Population Apoptotic (%) [5]: 20% and 38.89% | Population Fragmented Nuclei (%) [5]: 13.79% and 11.43% | Population Healthy Nuclei (%) [5]: 78.82% and 80% | Population Hoechst High Intensity Objects (%) [5]: 0% | Population Membrane Permeable-Phenotype (%) [5]: 1.88% and 1.79% | Population Mitochondria Different-Phenotype (%) [5]: 16.88% and 10.12% | Population Mitotic Cells (%) [5]: 80% and 61.11% | Population Normal (%) [5]: 100% | Population Pyknosed Nuclei (%) [5]: 7.39% and 8.57% | Population Tubulin-Different-Phenotype (%) [5]: 32.5% and 59.52% | Total Cell Count [5]: 203 and 210 | Population Apoptotic (%) [6]: 37.5% and 50% | Population Healthy Nuclei (%) [6]: 75.86% and 86.13% | Population Hoechst High Intensity Objects (%) [6]: 0% | Population Membrane Permeable-Phenotype (%) [6]: 0.57% and 3.37% | Population Mitochondria Different-Phenotype (%) [6]: 42.61% and 26.22% | Population Mitotic Cells (%) [6]: 62.5% and 50% | Population Normal (%) [6]: 100% | Population Pyknosed Nuclei (%) [6]: 3.45% and 7.1% | Population Tubulin-Different-Phenotype (%) [6]: 79.55% and 86.89% | Total Cell Count [6]: 232 and 310

COc1ccc2nc3ccc(OC)cc3c(SCCCN)c2c1.Cl
Population Apoptotic (%) [1]: 27.78% and 22.73% | Population Fragmented Nuclei (%) [1]: 27.67% and 18.52% | Population Healthy Nuclei (%) [1]: 58.1% and 71.3% | Population Hoechst High Intensity Objects (%) [1]: 0% | Population Membrane Permeable-Phenotype (%) [1]: 4.08% and 5.19% | Population Mitochondria Different-Phenotype (%) [1]: 10.88% and 10.39% | Population Mitotic Cells (%) [1]: 72.22% and 77.27% | Population Normal (%) [1]: 100% | Population Pyknosed Nuclei (%) [1]: 14.23% and 10.19% | Population Tubulin-Different-Phenotype (%) [1]: 28.57% and 25.97% | Total Cell Count [1]: 253 and 216 | Population Apoptotic (%) [2]: 50% | Population Fragmented Nuclei (%) [2]: 83.22% and 87.99% | Population Healthy Nuclei (%) [2]: 15.99% and 11.88% | Population Hoechst High Intensity Objects (%) [2]: 0.3% and 6.47% | Population Membrane Permeable-Phenotype (%) [2]: 6.17% and 4.52% | Population Mitochondria Different-Phenotype (%) [2]: 24.69% and 15.25% | Population Mitotic Cells (%) [2]: 50% | Population Normal (%) [2]: 99.7% and 93.53% | Population Pyknosed Nuclei (%) [2]: 0.79% and 0.13% | Population Tubulin-Different-Phenotype (%) [2]: 53.09% and 68.93% | Total Cell Count [2]: 1016 and 1593 | Population Apoptotic (%) [3]: 7.41% and 18.18% | Population Fragmented Nuclei (%) [3]: 25% and 14.63% | Population Healthy Nuclei (%) [3]: 63.36% and 74.63% | Population Hoechst High Intensity Objects (%) [3]: 0% | Population Membrane Permeable-Phenotype (%) [3]: 4.76% and 3.27% | Population Mitochondria Different-Phenotype (%) [3]: 5.44% and 7.84% | Population Mitotic Cells (%) [3]: 92.59% and 81.82% | Population Normal (%) [3]: 100% | Population Pyknosed Nuclei (%) [3]: 11.64% and 10.73% | Population Tubulin-Different-Phenotype (%) [3]: 25.17% and 21.57% | Total Cell Count [3]: 232 and 205 | Population Fragmented Nuclei (%) [4]: 83.95% and 88.56% | Population Healthy Nuclei (%) [4]: 15.31% and 11.32% | Population Hoechst High Intensity Objects (%) [4]: 0% and 5.09% | Population Membrane Permeable-Phenotype (%) [4]: 1.21% and 3.16% | Population Mitochondria Different-Phenotype (%) [4]: 27.27% and 24.21% | Population Mitotic Cells (%) [4]: 87.5% and 50% | Population Normal (%) [4]: 100% and 94.91% | Population Pyknosed Nuclei (%) [4]: 0.74% and 0.12% | Population Tubulin-Different-Phenotype (%) [4]: 47.27% and 59.47% | Total Cell Count [4]: 1078 and 1768 | Population Fragmented Nuclei (%) [5]: 28.35% and 15.03% | Population Healthy Nuclei (%) [5]: 66.14% and 83.42% | Population Hoechst High Intensity Objects (%) [5]: 0% | Population Membrane Permeable-Phenotype (%) [5]: 1.79% and 1.24% | Population Mitotic Cells (%) [5]: 71.43% and 100% | Population Normal (%) [5]: 100% | Population Pyknosed Nuclei (%) [5]: 5.51% and 1.55% | Population Tubulin-Different-Phenotype (%) [5]: 18.45% and 20.5% | Total Cell Count [5]: 254 and 193 | Population Apoptotic (%) [6]: 60% | Population Fragmented Nuclei (%) [6]: 84.38% and 88.09% | Population Healthy Nuclei (%) [6]: 15.23% and 11.61% | Population Hoechst High Intensity Objects (%) [6]: 1.01% and 7.64% | Population Membrane Permeable-Phenotype (%) [6]: 2.56% and 4.71% | Population Mitochondria Different-Phenotype (%) [6]: 6.67% and 4.19% | Population Mitotic Cells (%) [6]: 40% | Population Normal (%) [6]: 98.99% and 92.36% | Population Pyknosed Nuclei (%) [6]: 0.39% and 0.3% | Population Tubulin-Different-Phenotype (%) [6]: 27.69% and 51.83% | Total Cell Count [6]: 1293 and 1781

CC(C)Oc1ccc(F)c(-c2cnc(N)c(C(=O)Nc3cnccc3N3CCC[C@@H](C(=O)O)C3)n2)c1
Population Apoptotic (%) [1]: 23.53% and 20.59% | Population Fragmented Nuclei (%) [1]: 23.08% and 16.74% | Population Healthy Nuclei (%) [1]: 53.85% and 68.67% | Population Hoechst High Intensity Objects (%) [1]: 0% | Population Membrane Permeable-Phenotype (%) [1]: 1.68% and 3.12% | Population Mitochondria Different-Phenotype (%) [1]: 7.56% and 5.62% | Population Mitotic Cells (%) [1]: 76.47% and 79.41% | Population Normal (%) [1]: 100% | Population Pyknosed Nuclei (%) [1]: 23.08% and 14.59% | Population Tubulin-Different-Phenotype (%) [1]: 15.97% and 18.12% | Total Cell Count [1]: 221 and 233 | Population Apoptotic (%) [2]: 16.67% and 33.33% | Population Fragmented Nuclei (%) [2]: 29.81% and 29.75% | Population Healthy Nuclei (%) [2]: 60.87% and 65.82% | Population Hoechst High Intensity Objects (%) [2]: 0% | Population Membrane Permeable-Phenotype (%) [2]: 16.33% and 15.38% | Population Mitochondria Different-Phenotype (%) [2]: 5.61% and 3.53% | Population Mitotic Cells (%) [2]: 83.33% and 66.67% | Population Normal (%) [2]: 100% | Population Pyknosed Nuclei (%) [2]: 9.32% and 4.43% | Population Tubulin-Different-Phenotype (%) [2]: 45.92% and 79.17% | Total Cell Count [2]: 322 and 474 | Population Fragmented Nuclei (%) [3]: 24.16% and 21.57% | Population Healthy Nuclei (%) [3]: 52.79% and 67.45% | Population Hoechst High Intensity Objects (%) [3]: 0% | Population Membrane Permeable-Phenotype (%) [3]: 4.23% and 3.49% | Population Mitochondria Different-Phenotype (%) [3]: 2.11% and 4.65% | Population Mitotic Cells (%) [3]: 93.55% and 71.43% | Population Normal (%) [3]: 100% | Population Pyknosed Nuclei (%) [3]: 23.05% and 10.98% | Population Tubulin-Different-Phenotype (%) [3]: 14.79% and 23.26% | Total Cell Count [3]: 269 and 255 | Population Apoptotic (%) [4]: 11.11% and 17.65% | Population Fragmented Nuclei (%) [4]: 39.53% and 37.88% | Population Healthy Nuclei (%) [4]: 53.49% and 59.43% | Population Hoechst High Intensity Objects (%) [4]: 0% | Population Membrane Permeable-Phenotype (%) [4]: 13.04% and 18.13% | Population Mitochondria Different-Phenotype (%) [4]: 11.11% and 4.27% | Population Mitotic Cells (%) [4]: 88.89% and 82.35% | Population Normal (%) [4]: 100% | Population Pyknosed Nuclei (%) [4]: 6.98% and 2.69% | Population Tubulin-Different-Phenotype (%) [4]: 58.94% and 76% | Total Cell Count [4]: 387 and 631 | Population Apoptotic (%) [5]: 11.96% and 8.33% | Population Fragmented Nuclei (%) [5]: 17.32% and 18.8% | Population Healthy Nuclei (%) [5]: 61.43% and 70.94% | Population Hoechst High Intensity Objects (%) [5]: 0% | Population Membrane Permeable-Phenotype (%) [5]: 1.88% and 3.61% | Population Mitochondria Different-Phenotype (%) [5]: 6.39% and 2.41% | Population Mitotic Cells (%) [5]: 88.04% and 91.67% | Population Normal (%) [5]: 100% | Population Pyknosed Nuclei (%) [5]: 21.25% and 10.26% | Population Tubulin-Different-Phenotype (%) [5]: 24.06% and 42.97% | Total Cell Count [5]: 433 and 351 | Population Apoptotic (%) [6]: 25% and 75% | Population Fragmented Nuclei (%) [6]: 43.91% and 38.05% | Population Healthy Nuclei (%) [6]: 54.09% and 60.35% | Population Hoechst High Intensity Objects (%) [6]: 0% | Population Membrane Permeable-Phenotype (%) [6]: 15.74% and 24.56% | Population Mitochondria Different-Phenotype (%) [6]: 9.88% and 3.1% | Population Mitotic Cells (%) [6]: 75% and 25% | Population Normal (%) [6]: 100% | Population Pyknosed Nuclei (%) [6]: 2% and 1.6% | Population Tubulin-Different-Phenotype (%) [6]: 61.73% and 91.37% | Total Cell Count [6]: 599 and 749
